Data taken from the EternaBench riboswitch data.

Tested on: MS2 coat protein
Assay: apparent Kd, MS2 coat protein; higher = weaker binding; RNA-MaP array; FMN 200 µM where present
Method in brief: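 Stalled E. coli RNA polymerase produced the designs on Illumina sequencing-chip clusters. SNAP-549-labelled MS2 coat protein was added from 0.7 or 1.5 nM, doubling to 3 µM, without and then with constant ligand, in 100 mM Tris-HCl pH 7.5, 80 mM KCl, 4 mM MgCl2, BSA, DTT, yeast tRNA and Tween-20. The apparent Kd is the median of filtered per-cluster fits of green signal normalised to red-channel RNA signal and control-cluster median Fmax.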

[1] = designed as: OFF switch for flavin mononucleotide, no ligand
[2] = ligand present: flavin mononucleotide, designed as: OFF switch for flavin mononucleotide
[3] = designed as: ON switch for flavin mononucleotide, no ligand
[4] = ligand present: flavin mononucleotide, designed as: ON switch for flavin mononucleotide

| Sequence | apparent Kd [1] | apparent Kd [2] | apparent Kd [3] | apparent Kd [4] |
| --- | --- | --- | --- | --- |
| GCCGAUUAAGUGAGGAUAUACCUAUGGAUACAUAGGUAGAAGGCACAUGAGGAUCACCCAUGUUCCUUAACGGC | 0.0112 µM | 0.03 µM |  |  |
| GCAGCUUGGCAGAAGGCCUAGGUGGCGGACCUAGGAGGAUAUGCUACAUGAGGAUCACCCAUGUGGGUGGGAGAAUCCUAGGAG | 0.133 µM | 0.132 µM |  |  |
| AAAUCAGCAGGAUAUGCGAUGUUGUGCUAGAUAGCGGGACCACAUGAGGAUCACCCAUGUAGAAGGGCUGGAUA | 0.0575 µM | 0.0295 µM |  |  |
| GUAACAUGAGGAUCACCCAUGUCGUGCUAGAUGAGUUCUGGUGAGGAUAUACAUGGUAAAUAACUGUAGAAGGCGCUGGGUACA |  |  | 0.132 µM | 0.105 µM |
| GCCAUCGGGUGAGGAUAUAAAAUUAUAAUUAAAUUAGAAGGCACCUCAUAAGACAUGAGGAUCACCCAUGUAGUUAAGAUGGCA |  |  | 0.0876 µM | 0.0295 µM |
| AGAUACAACCAGAAGGACAUGAGGAUCACCCAUGUAGGAUAUGGGUUACACGUUCCUGUGAAUUGUAACGACGCUACGUAGAGU |  |  | 0.178 µM | 0.015 µM |
| GUUUCUAUAAGUUAUAUUUAACAGUCAGAAGGUGAUACUACGACAUGAGGAUCACCCAUGUAAUUCAAGGAUAUGAACUUAAUC |  |  | 1.57 µM | 0.999 µM |
| GCGUGUCAUGUAGGAUAUGACACAGGAAACUGGUCAGAAGGACAUGAGGAUCACCCAUGUAAAAUGUUCAAGAAUAACGCAUGC | 0.0406 µM | 0.137 µM |  |  |
| UUUUUGAAGCUUCGUCAAUACAGUUAGGAUAUGAGAGACAUGAGGAUCACCCAUGUGCAUGUUGAUUAGAAGGAACAACUAUCU | 0.0142 µM | 0.0126 µM |  |  |
| GUACAUACAAAGUUACAUGAGGAUCACCCAUGUUUAUUGGGAAGAAGGGUAACAUUAUUAGAUGUAUAGGAUAUUUCACAAUUG |  |  | 0.511 µM | 0.316 µM |
| CGAUAGGACAGAGGAUAUACACAUGAGGAUCACCCAUGUAAUUACAAUUCUUAAGAUUCUAACAUGUAGAAGGCUGUCCUAUCG | 0.0402 µM | 0.0193 µM |  |  |
| ACAUGAGGAUGAGGAUAUUCAUACAUGAGGAUAGAAGAAGGCAUACAUGAGGAUCACCCAUGUAUACACAUGAGGAUCCCUUAU | 0.0811 µM | 0.156 µM |  |  |
| GGUGCGCCAAGCCUUAAGACCGAACAUGAGGAUCACCCAUGUGAGGAUAUGACAGACGAAAGAAGUCAGAAGGCAUAAGGGUGG | 0.00712 µM | 0.0101 µM |  |  |
| GAUUAACAUGAGGAUCACCCAUGUCGUUAUAUGGGAGGAUAUACGUGGACCGUAGUCCGCGUAGAAGGCCUAAUUG |  |  | 0.311 µM | 0.0603 µM |
| CGUAUGUAAGGAUAUAGCCACAUUACGAAUAAGUAGUGUGGCUAGAAGGUACAUGAGGAUCACCCAUGUAUGGG | 0.153 µM | 0.0853 µM |  |  |
| UUUAUUUCGGCAGGAUAUACAUGUAUAUAUAUUUCUUCAUAUCUUAUUACAUGAGGAUCACCCAUGUAGAAGGGCCUUCUUCUC | 0.0656 µM | 0.0805 µM |  |  |
| CGUGCGUAUGUGAGGAUAUGCUGGUCCUUGGAUCGGCAGAAGGCACAUGAGGAUCACCCAUGUGGUGUCGUACG | 0.351 µM | 0.0229 µM |  |  |
| AAGUAACAUGAGGAUCACCCAUGUGAGGUGAGCGUAGGAUAUCGAGGAGGAAGGGUGGAGCGAGAAGGACGAGAGG |  |  | 0.362 µM | 0.36 µM |
| AGCGUGUAAGGAUAUACGUCGGAUAGCGAAUGCUGUCCCUAGUAGAAGGUACAUGAGGAUCACCCAUGUGUCCA | 0.0233 µM | 0.0701 µM |  |  |
| ACGCUUUGGGAGAAGGUACUUUAAAUUUUUUCCACAUGAGGAUCACCCAUGUAAGGAUAUCCCAUCGUUAAAUAUUCUACAGCA | 0.0084 µM | 0.00706 µM |  |  |
| AUGAUUAUAUUAUACAUGAGGAUCACCCAUGUUAUAAGUCAUGAGGAUAUGGUAUUGUAGUUAUUCCAGAAGGCAUUUAACUUA |  |  | 0.00702 µM | 0.00579 µM |
| GUCGGAAACGACAAUGAUAGGACUGAGGAUAUACAUAAGUUAGUCCAUACAUGAGGAUCACCCAUGUAGAAGGCAGUCCUAUCU | 0.00778 µM | 0.0334 µM |  |  |
| AAGCUGUGAGGAUAUACAUGAGGAUCACCCAUGUUAAGGAAGUCUUGGUUAAUUUGGAGUAGAAGGCGCUUAUU | 0.0309 µM | 0.0255 µM |  |  |
| UAUGGUAAAGUCAGGAUAUACGUGCAGUUUUCUGGGUAGAAGGGACAUGAGGAUCACCCAUGUAUGGUAGUGUU | 0.118 µM | 0.142 µM |  |  |
| AUCAGCUCGUCAGGAUAUACGUCACUGCGUCAGCAGUGUGGUCAGAUCACAUGAGGAUCACCCAUGUAGAAGGGACGAGCUGAU | 0.0286 µM | 0.549 µM |  |  |
| UUUCAGCAAGGAUAUACGGGCUGUGCUUUUCAUUUCUUACAACAUGAGGAUCACCCAUGUAGAAGGUGCAUCUU | 0.0725 µM | 0.111 µM |  |  |
| AAAAAACAUGAGGAUCACCCAUGUGAGGAUAUGUAUAUCCCUAAAAAAGUGUGGGACUACAGAAGGCACUUGGA | 0.0797 µM | 0.207 µM |  |  |
| CCUUGUAGCGGAGGAUAUGGGCCUCACUCAGUCAAAGAGUGAGAAACAUGAGGAUCACCCAUGUCCCAGAAGGCCGCUGCUUGG |  |  | 0.0178 µM | 0.0128 µM |

| Sequence | apparent Kd [1] | apparent Kd [2] | apparent Kd [3] | apparent Kd [4] |
| --- | --- | --- | --- | --- |
| AAAUAGCAUGAGGAUAUUGGACUGGAUUCAGUACGAGAAGGCAUGACAUGAGGAUCACCCAUGUUGUGUUGGGA | 0.0197 µM | 0.0448 µM |  |  |
| UAUGUAUUCGUAGGAUAUCCGUCGCCACCGUGUGGAGAAGGACGAACAUGAGGAUCACCCAUGUAUCAUGGUGUAGACACUUUU | 0.0984 µM | 0.154 µM |  |  |
| CGAUGACAAAGUCAUCGAAUACGAACAUGAGGAUCACCCAUGUAGGAUAUGCUACUCAAAGAGUAGCAGAAGGACAUGUGUCUU | 0.0314 µM | 0.154 µM |  |  |
| UGGAUGGUAUGAGGAUAUGCGCGCGAAACGCGCGCAGAAGGCGUGUCAAUAGACAUGAGGAUCACCCAUGUACUAUCCAUCCAA |  |  | 0.0852 µM | 0.00982 µM |
| CCCGGCGAGUCGCUACGCCGAGAGCAGGAUAUUCCGCCGUGAUCUACAUGAGGAUCACCCAUGUGGAAGAAGGGCUACACAAAA | 0.0151 µM | 0.158 µM |  |  |
| AACAGUACAGGAUAUACAUGAGGAUCACCCAUGUGAUAAUUAAGUGGCGUACCACAAAGUAGAAGGGUACUGGA | 0.0379 µM | 0.153 µM |  |  |
| CGAAGUCCGUAGAAGGGUGACAUGAGGAUCACCCAUGUGCGAGCCGUGGGAGUCAGCGGCUCGCCACAGGAUAUACGGAGCACG |  |  | 0.0306 µM | 0.026 µM |
| GCAUGACAAAGUCAUGCAAUACGAACAUGAGGAUCACCCAUGUAGGAUAUGCUACUCAAAGAGUAGCAGAAGGACAUGUGCCUU | 0.0361 µM | 0.288 µM |  |  |
| AUUGUUUAUGUAGGAUAUGCCUGGCGUGCCUUUGCAGAAGGACAUGAGGAUCACCCAUGUAUUGCGGUCUGCGUUCAGAUCGCA | 0.0332 µM | 0.0443 µM |  |  |
| UUAAUUAACAAGAAGGCAUACAUGAGGAUCACCCAUGUUCUACAUGGAUAAUGAGGAUAUUGCUAAUACAUGAGGAUCACCCAU | 0.0536 µM | 0.0508 µM |  |  |
| ACCUCACAUGAGGAUCACCCAUGUCAGGAUAUACGAAGGUAUAGCGCCGAAUACUGAAGUAGAAGGGACAGGCA | 0.0269 µM | 0.0769 µM |  |  |
| UGAUCUAUGUAGAAGGCCCAUAUCUAUAUUUAGGGAGGAUAUACAUGAGGAUCACCCAUGUAUAGAGCUAGUGGACUAGUCACC | 0.0209 µM | 0.0471 µM |  |  |
| UAUGUGUCAGGAUAUUGUUAGUUUAGUUGUUUGUAUUAGUUCGAGAAGGGACAUGAGGAUCACCCAUGUUGUUU | 0.0309 µM | 0.0286 µM |  |  |
| GGAUAGGACAGAGGAUAUACGUGCUAGAGAUACUAGCAAAAUUUCCUAACAUGAGGAUCACCCAUGUAGAAGGCUGUCCUAUCG | 0.00661 µM | 0.0133 µM |  |  |
| ACAUGAGGAUCACCCAUGUGAUGAUCUUCCAUGUCAUAUUUCAGAAGGCUCGCAUGUUUGAUGAGAGAGGAUAUGGAAUAUGCG | 0.79 µM | 0.368 µM |  |  |
| UUGGACCUAGGAUAUACAUGAGGAUCACCCAUGUUGGCGCACGCCCACCUGGGCCCGAGUAGAAGGAGGAAUGU | 0.0189 µM | 0.0203 µM |  |  |
| GCUUGUAGAGGAUAUACAAGGGCCUUAGCGGAUAACACCGCACAUGAGGAUCACCCAUGUAGAAGGCUACCACC | 0.0168 µM | 0.0941 µM |  |  |
| CACAAGAAAGUCGAAGGUUGAAGUAGAAGGACUAUAACAUGACAUGAGGAUCACCCAUGUGCCAAGUAGGAUAUGCUUUAAUCG | 0.0077 µM | 0.00738 µM |  |  |
| GAGAUGUGAGGAUAUCUGGACCGUGGAAGAGCCACGGUCCGAGAGAAGGCACAUGAGGAUCACCCAUGUGAUGA | 0.0384 µM | 0.171 µM |  |  |
| UAUGAGCGAGGAUAUGCUUGGGACUGUCGGAAUGUGGCGGGACAUGAGGAUCACCCAUGUAGAAGGCGCGAGCG | 0.0951 µM | 0.212 µM |  |  |
| UGUCGGAGCAGAGGAUAUUACAUGAGGAUCACCCAUGUAUGAACCAAUAGCUGGAUACAGCAAUGUAAGAAGGCUGCUCCGACA | 0.00916 µM | 0.0892 µM |  |  |
| CGCUGUCAUGCAGGAUAUGCAUUGGAUUACAAUGCAGAAGGGCGAUUACAUGAGGAUCACCCAUGUGUAGACAGUGAAGAAGAG |  |  | 0.415 µM | 0.0344 µM |
| UUAGGACGAAACAUGAGGAUCACCCAUGUGUUAUAAUUAAUAUAGGAUAUGUUUAUACUUUUUGGGCAGAAGGAUGAUAUUGCU |  |  | 0.0198 µM | 0.0168 µM |
| AGCGAGCUAGGAUAUACAUGAGGAUCACCCAUGUCUUUUUAGUACUACGGUGGAAGAUGUAGAAGGAGUGAGAA | 0.0951 µM | 0.0683 µM |  |  |
| ACAUGAGGAUCACCCAUGUUCACAUAGGAUAUUGAUUUUAUUGGUUUUAGAAUAGUAAUUAAACUCAAGAAGGAUGCCAGUUGU |  |  | 0.0107 µM | 0.00878 µM |
| CUAUUUUGUGCCUCAUUUACAUGAGGAUCACCCAUGUUAACUUAGGAUAUAUUUAUAUUGUUAGAGUAGAAGGAAGUACAAUUU | 0.0835 µM | 0.0559 µM |  |  |
| AGAUCACAUGAGGAUCACCCAUGUCAGGAUAUCGACUGAACAGCUUCGGCUGUUCAGUCGAGAAGGGACAAUUA | 0.279 µM | 0.86 µM |  |  |
